Test results published in ChEMBL document CHEMBL1124612, “Synthesis and structure-activity relationships of a series of anxioselective pyrazolopyridine ester and amide anxiolytic agents” (J Med Chem, 1989).
Activity calls are given as the source filed them. The calls are words filed in the database; no cut-off is given here.

Assays:
[1] = target: GABA-A receptor; anion channel; experiment: (§1) Inhibition of [3H]flunitrazepam binding to GABA-A benzodiazepine receptor of rat cerebral cortex; type: tissue-based
[2] = tested on: Rattus norvegicus; experiment: Minimum effective dose (ip) tested for its anxiolytic activity in rat using the shock-induced suppression of drinking (SSD) test; NS is No Significant activity at 50 mg/Kg; type: functional, organism-based
Outline: (§2)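 Shock-induced suppression of drinking (Vogel-type conflict) in rats, with compounds given intraperitoneally at one or more dose levels, 8 rats per dose. MED is the lowest dose giving a significant increase (p < 0.05, Student's t test) in the mean number of shocks taken versus vehicle control.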

[3] = target: T1, GABA-A receptor; anion channel (Rattus norvegicus) (UniProt O09028+P15431+P18506+P18508+P19969+P20236+P23574+P23576+P28471+P28473+P30191+P62813+P63079+P63138+Q91ZM7+Q9ES14); experiment: Displacement of [3H]flunitrazepam from GABA-A benzodiazepine receptor of rat cerebral cortex at 500 nM; type: tissue-based
Outline: (§3)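 Rat cerebral cortex membranes were incubated with [3H]flunitrazepam in the presence of the test agent at a single concentration (nM), run in triplicate with under 7% variation between values. Binding is reported as % inhibition of [3H]flunitrazepam binding.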

[4] = tested on: Rattus norvegicus; experiment: Minimum effective dose (ip) tested for its anxiolytic activity in rat using the shock-induced suppression of drinking (SSD) test; NS is No Significant activity at 25 mg/Kg; type: functional, organism-based; outline: as §2
[5] = tested on: GABA-A receptor; anion channel; experiment: Inhibition of [3H]flunitrazepam binding to GABA-A benzodiazepine receptor of rat cerebral cortex (Not Significant at 5000 nM); type: tissue-based; outline: as §3
[6] = tested on: GABA-A receptor; anion channel; experiment: Inhibition of [3H]flunitrazepam binding to GABA-A benzodiazepine receptor of rat cerebral cortex at 500 nM; type: tissue-based; outline: as §3
[7] = target: T1, GABA-A receptor; anion channel (Rattus norvegicus); experiment: Displacement of [3H]flunitrazepam from GABA-A benzodiazepine receptor of rat cerebral cortex at 5000 nM; type: tissue-based; outline: as §3
[8] = tested on: Rattus norvegicus; experiment: Minimum effective dose (po) tested for its anxiolytic activity in rat using the shock-induced suppression of drinking (SSD) test; NS is No Significant activity at 50 mg/Kg; type: functional, organism-based
Outline: (§4)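 Rats (n = 8 per dose) were dosed orally at one or more levels and then run in the shock-induced suppression of drinking conflict test. MED is the dose producing a significant rise (p < 0.05, Student's t test) in mean shocks accepted relative to vehicle-treated controls.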

[9] = tested on: Rattus norvegicus; experiment: Minimum effective dose (ip) tested for its anxiolytic activity in rat using the shock-induced suppression of drinking (SSD) test.; type: functional; details: read-out: MED; outline: as §2
[10] = tested on: Rattus norvegicus; experiment: Minimum effective dose (po) tested for its anxiolytic activity in rat using the shock-induced suppression of drinking (SSD) test; NS is No Significant activity at 100 MG/kG; type: functional, organism-based; details: 100 M; outline: as §4
[11] = target: T1, GABA-A receptor; anion channel (Rattus norvegicus); experiment: Displacement of [3H]flunitrazepam from GABA-A benzodiazepine receptor of rat cerebral cortex at 800 nM; type: tissue-based; outline: as §3
[12] = tested on: Rattus norvegicus; experiment: Minimum effective dose (ip) tested for its anxiolytic activity in rat using the shock-induced suppression of drinking (SSD) test; NS is No Significant activity at 5 mg/Kg; type: functional, organism-based; outline: as §2
[13] = tested on: Rattus norvegicus; experiment: Minimum effective dose (po) tested for its anxiolytic activity in rat using the shock-induced suppression of drinking (SSD) test.; type: functional; details: read-out: MED; outline: as §4
[14] = tested on: Rattus norvegicus; experiment: Minimum effective dose (ip) tested for its anxiolytic activity in rat using the shock-induced suppression of drinking (SSD) test; NS is No Significant activity at 160 mg/Kg; type: functional, organism-based; outline: as §2
[15] = tested on: Rattus norvegicus; experiment: Minimum effective dose (ip) tested for its anxiolytic activity in rat using the shock-induced suppression of drinking (SSD) test; NS is No Significant activity at 25 mg/KG; type: functional, organism-based; outline: as §2
[16] = target: T1, GABA-A receptor; anion channel (Rattus norvegicus); experiment: Displacement of [3H]flunitrazepam from GABA-A benzodiazepine receptor of rat cerebral cortex at 50 nM; type: tissue-based; outline: as §3
[17] = target: GABA-A receptor; anion channel; experiment: as §1; type: tissue-based; remark: listed apart in the source
Outline: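 [3H]Flunitrazepam displacement from rat cerebral cortex benzodiazepine receptors, run in triplicate with under 7% variation between values. IC50 is the concentration (nM) giving half-maximal inhibition of binding, determined from three or more concentrations.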

[18] = tested on: Rattus norvegicus; experiment: Minimum effective dose (po) tested for its anxiolytic activity in rat using the shock-induced suppression of drinking (SSD) test; NS is No Significant activity at […]; type: functional, organism-based; outline: as §4
[19] = tested on: Monkey; experiment: Compound was tested for activity using primate conflict test in monkey.; type: functional; details: Cercopithecidae, in Primates; read-out: MED
[20] = tested on: Rattus norvegicus; experiment: Compound was tested in vivo for activity to induce sedation or ataxia in rat using rotarod test; type: functional
[21] = species on record: Rattus norvegicus; experiment: Compound was tested for activity against ethanol-induced impairment of rotarod performance in rat.; type: functional
[22] = species on record: Rattus norvegicus; experiment: Sedative liability index (SLI) to indicate the separation between the anxiolytic and ataxic doses in rats; type: functional
Outline: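 Ratio computed as rat rotorod ED50 (mg/kg) divided by the SSD minimum effective dose (mg/kg), with both given orally. The SSD MED is the lowest dose (N=8/dose) giving a significant increase (p < 0.05, Student's t test) in mean shocks taken over vehicle control in the rat shock-induced suppression of drinking test.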

[23] = Ethanol interaction ratio (EIR) of the compound.; type: ADME
Outline: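 Ratio computed as rat rotorod ED50 for drug given with ethanol (mg/kg) divided by the SSD minimum effective dose (mg/kg), both orally. The SSD MED is the lowest dose (N=8/dose) giving a significant rise (p < 0.05, Student's t test) in mean shocks taken versus vehicle in the rat shock-induced suppression of drinking test.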

[24] = tested on: Rattus norvegicus; experiment: Compound was tested in vivo for antagonistic activity against metrazole-induced convulsions in rat; type: functional
[25] = tested on: Rattus norvegicus; experiment: Minimum effective dose (ip) tested for its anxiolytic activity in rat using the shock-induced suppression of drinking (SSD) test; NS is No Significant activity at […]; type: functional, organism-based; outline: as §2
[26] = target: GABA-A receptor; anion channel; experiment: Inhibition of [3H]flunitrazepam binding to GABA-A benzodiazepine receptor of rat cerebellum; type: tissue-based
[27] = target: GABA-A receptor; anion channel; experiment: Inhibition of [3H]flunitrazepam binding to GABA-A benzodiazepine receptor of rat cortex
[28] = species on record: Rattus norvegicus; experiment: Compound was tested for activity against ethanol-induced impairment of rota rod performance in rat.; type: functional

In the case of `C=CCCOC(=O)c1c(C)nc2c(cnn2CCCCC)c1N`, the IC50 [1] is reported as 174 nM and the MED [2] is reported as “inactive”.
For `CCCCCn1ncc2c(N)c(C(=O)OCC(C)C)c(C)nc21`, the inhibition [3] was 55% and the MED [4] was “inactive”.
With `CCCCCn1ncc2c(N)c(C(=O)O)c(C)nc21` the IC50 [5] was “Not Active” and the minimal effective dose [2] was “inactive”.
For `C=CCNC(=O)c1cnc2c(cnn2CCCCC)c1NCCCC`, the IC50 [6] was “Not Active” and the NS [4] was “inactive”.
For `CCCCCn1ncc2c(N)c(C(=O)NCCCC)c(C)nc21`, the inhibition [7] was 31% and the MED [8] was “inactive”.
For `CCOC(=O)c1c(C)nc2c(cnn2CCC(C)(C)C)c1N`, the inhibition [3] was 38% and the minimal effective dose [2] was “inactive”.
In the case of `CCNc1c(C(=O)OCC)c(C)nc2c1cnn2CC`, the IC50 [5] is reported as “Not Active” and the minimal effective dose [9] is reported as 25 mg/kg.
For `CCCCCn1ncc2c(N)cc(C)nc21`, the inhibition [7] was 13% and the minimal effective dose [2] was “inactive”.
For `C=CCOC(=O)c1cnc2c(cnn2CCCCC)c1N`, the IC50 [1] was 16 nM and the MED [10] was “inactive”.
For `CCOC(=O)c1c(C)nc2c(cnn2CC)c1N(C)C`, the inhibition [11] was 13% and the MED [4] was “inactive”.
With `CCCNc1c(C(=O)OCC)c(C)nc2c1cnn2CC` the IC50 [5] was “Not Active” and the MED [12] was “inactive”.
For `CCCCCn1ncc2c(N)c(C(=O)OC(C)C)c(C)nc21`, the inhibition [7] was 48% and the minimal effective dose [13] was 50 mg/kg.
In the case of `CCOC(=O)c1cc2cnn(CC)c2nc1C`, the inhibition [7] is reported as 14% and the NS [14] is reported as “inactive”.
For `C=CCOC(=O)c1c(C)nc2c(cnn2CC=C(C)C)c1N`, the IC50 [1] was 6.4 nM and the MED [15] was “inactive”.
Compound `C=CCNC(=O)c1c(C)nc2c(cnn2CCCCC)c1N` has an inhibition [16] of 0% and a minimal effective dose [13] of 50 mg/kg.
For `CCCCCn1ncc2c(O)c(C(=O)OCC)c(C)nc21`, the IC50 [6] was “Not Active” and the minimal effective dose [2] was “inactive”.
`C#CCCCn1ncc2c(N)c(C(=O)NCC=C)cnc21` gave an IC50 [17] of 9.3 nM and a minimal effective dose [13] of 6.3 mg/kg.
In the case of `CCCCCn1ncc2c(N)c(C(=O)OCC)c(C(C)C)nc21`, the inhibition [3] is reported as 54% and the MED [18] is reported as “inactive”.
`CN1C(=O)CN=C(c2ccccc2)c2cc(Cl)ccc21` [DIAZEPAM] gave a minimal effective dose [19] of 1.6 mg/kg, an ED50 [20] of 10.2 mg/kg and an ED50 [21] of 2.5 mg/kg. It also gave a minimal effective dose [13] of 5 mg/kg, an SLI [22] of 2 and an EIR [23] of 0.5. It also gave an ED50 [24] of 8.4 mg/kg.
`C=CCNC(=O)c1cnc2c(cnn2CCC#CC)c1NC(=O)CC` showed an inhibition [3] of 28% and a minimal effective dose [13] of 1.6 mg/kg.
In the case of `CCCCCn1ncc2c(N)c(C(=O)OCC)c(CC)nc21`, the IC50 [1] is reported as 302 nM and the MED [25] is reported as “inactive”.
`CCCCCn1ncc2c(N)c(C(=O)OC)c(C)nc21` showed an inhibition [7] of 54%.
`C=CCNC(=O)c1cnc2c(cnn2CCC#CC)c1N` showed an IC50 [1] of 81 nM, an IC50 [26] of 19 nM and an IC50 [27] of 81 nM. It also gave a minimal effective dose [19] of 3.1 mg/kg, an ED50 [20] of 25.1 mg/kg and an ED50 [28] of 3.1 mg/kg. It also gave a minimal effective dose [13] of 0.8 mg/kg, an SLI [22] of 31.4 and an EIR [23] of 3.9. For the same compound, the ED50 [24] was 1 mg/kg.
In the case of `CCOC(=O)c1c(C)nc2c(c(C)nn2CC)c1N`, the IC50 [5] is reported as “Not Active” and the MED [4] is reported as “inactive”.
